Data on four compounds can be found in ChEMBL document CHEMBL1821702, “8,8-Dimethyldihydroberberine with improved bioavailability and oral efficacy on obese and diabetic mouse models” (Bioorg Med Chem, 2010).

Data set [1] relates to Mus musculus. Description: Antidiabetic activity in C57BLKS/J-db/db mouse assessed as reduction of fasting blood glucose level at 250 mg/kg/day, po for 5 weeks. The format is functional, organism-based.
Data set [2] relates to Mus musculus. Briefly: Antidiabetic activity in high fat diet-fed C57BL/6J mouse assessed as decrease in plasma insulin level at 250 mg/kg/day, po for 4 weeks. The format is functional. Details: scale not given: the % may be the effect or the level left. In short, it runs like this: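 DIO male C57BL/6J mice (60 kcal% fat diet for 8 weeks) were gavaged daily in 0.5% microcrystalline cellulose/1.6% lactose vehicle. Plasma insulin was determined by ELISA after 4 weeks of treatment. Mean ± SE, n = 5–8.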

The test system of data set [3] is Mus musculus. Description: Antidiabetic activity in high fat diet-fed C57BL/6J mouse assessed as decrease in blood glucose level at 250 mg/kg/day, po for 4 weeks measured after 60 mins by intraperitoneal glucose tolerance test. The format is functional, organism-based. In short, it runs like this: (§1)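 High-fat-diet (60 kcal%, 8 weeks) male C57BL/6J mice were randomized by body weight and fed glucose, then dosed orally once daily in cellulose/lactose vehicle. ipGTT was done at 4 weeks: D-glucose 2 g/kg ip, glucometer readings at 0, 15, 30, 60, 90 and 120 min. n = 5–8.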

The subject of data set [4] is Mus musculus. Description: Antiobese activity in C57BLKS/J-db/db mouse assessed as decrease in plasma triglyceride level at 250 mg/kg/day, po […]. The format is functional. Also on record: scale not given: the % may be the effect or the level left. In short, it runs like this:
(§2)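 db/db mice were gavaged once daily in 0.5% microcrystalline cellulose/1.6% lactose vehicle for 6 weeks and killed after the final dose. Plasma triglycerides were measured with a colorimetric triglyceride assay kit.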

In data set [5] the test system is Mus musculus. Description: Antidiabetic activity in C57BLKS/J-db/db mouse assessed as decrease in area under curve at 50 mg/kg/day, po for 4 weeks by insulin tolerance test. Also on record: scale not given: the % may be the effect or the level left. The format is functional.
The subject of data set [6] is Mus musculus. Briefly: Antiobese activity in high fat diet-fed C57BL/6J mouse assessed as decrease in plasma triglyceride level at 250 mg/kg/day, po for 6 weeks. The format is functional. Also on record: scale not given: the % may be the effect or the level left. In short, it runs like this:
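DIO male C57BL/6J mice received daily oral dosing in cellulose/lactose vehicle for 6 weeks and were killed after the final dose. Plasma and liver triglycerides were measured by triglyceride assay kit, and fat depots were weighed.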

Data set [7] has as its system Mus musculus. Briefly: Antidiabetic activity in high fat diet-fed C57BL/6J mouse assessed as decrease in blood glucose level at 250 mg/kg/day, po for 4 weeks measured after 120 mins by intraperitoneal glucose tolerance test. The format is functional, organism-based. The essentials: as §1
The species named for data set [8] is Rattus norvegicus. Briefly: Induction of AMPK phosphorylation in 2 hrs serum starved rat differentiated L6 myotubes after 1 hr. In short, it runs like this:
(§3)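 Fully differentiated L6 myotubes were serum-starved 2 h, then treated 1 h across a dose series. Phospho-AMPK (Thr172) and phospho-ACC (Ser79) were detected by Western blot. Three independent experiments.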

The test system of data set [9] is L6. Briefly: Cytotoxicity against rat L6 cells upto 10 uM after 24 hrs by MTT assay. The format is cell-based. The settings on record: l6, 24 h. The essentials:
(§4)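 Differentiated L6 myoblasts were exposed to a concentration range of compounds for 24 h at 37 °C. MTT (5 mg/mL) was added for 3 h, formazan was dissolved in DMSO, and absorbance was read at 550 nm against 690 nm reference. Mean of three independent experiments ± SE.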
(Tetrazolium assays rely on reduction of a dye to a coloured formazan, in cell work by metabolically active cells.)

The species entered for data set [10] is Rattus norvegicus. Briefly: Induction of AMPK-dependent ACC phosphorylation in 2 hrs serum starved rat differentiated L6 myotubes after 1 hr. In short, it runs like this:
as §3

In data set [11] the test system is L6. Briefly: Cytotoxicity against rat L6 cells upto 40 uM after 24 hrs by MTT assay. The settings on record: l6, 24 h. The format is cell-based. In short, it runs like this:
as §4

In data set [12] the test system is L6. Description: Increase in glucose uptake in rat differentiated L6 myotubes after 1 hr relative to untreated control. The format is functional. The essentials: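 Fully differentiated L6 myotubes were serum-starved 2 h, then treated with compound for 15 min to 2 h (dose series at 1 h). Glucose uptake was measured relative to DMSO control. Mean of three independent experiments ± SE.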

Data set [13] in a line: Stability in acidic buffer at pH 2 after 6 hrs by HPLC. The format is physicochemical. Particulars: acidic buffer, pH 2. The essentials: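 A 0.5 mg/mL solution in acetonitrile was adjusted to pH 2 with H3PO4 and analyzed over 6 h by HPLC. Conditions: C18 column at 25 °C, 58% acetonitrile in 0.05 mol/L KH2PO4/0.005 mol/L SDS, 1 mL/min, detection at 320 nm.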
The nature of data set [14]: Oral bioavailability in 12 hrs fasting Sprague-Dawley rat at 20 mg/kg. The format is ADME, organism-based. The settings on record: in vivo.
Data set [15] has as its system Mus musculus. Description: Antidiabetic activity in C57BLKS/J-db/db mouse assessed as reduction of fasting blood glucose level at 50 mg/kg/day, po for 3 weeks. The format is functional. Also on record: scale not given: the % may be the effect or the level left.
Data set [16] relates to Mus musculus. Briefly: Antidiabetic activity in C57BLKS/J-db/db mouse assessed as alleviation of glucose tolerance at 50 mg/kg/day, po for 3 weeks by intraperitoneal glucose tolerance test. The format is functional, organism-based. In short, it runs like this: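 Male and female C57BLKS/J-db/db mice, randomized at 6 weeks of age by body weight and fed glucose, were gavaged once daily in vehicle (0.5% microcrystalline cellulose, 1.6% lactose). For ipGTT, D-glucose was given at 2 g/kg ip, and blood glucose was read by glucometer at 0, 15, 30, 60, 90 and 120 min.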

The nature of data set [17]: Aqueous solubility of compound in distilled water. The format is physicochemical. In short, it runs like this:
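Excess solid was suspended in distilled water and stirred 24 h at 25 ± 0.5 °C. The suspension was filtered, and dissolved concentration was measured by HPLC.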

The subject of data set [18] is Mus musculus. Briefly: Antidiabetic activity in C57BLKS/J-db/db mouse assessed as decrease in fed blood glucose level at 50 mg/kg/day, po for 4 weeks. The format is functional. Also on record: scale not given: the % may be the effect or the level left.
Data set [19] relates to Mus musculus. Description: Toxicity in C57BLKS/J-db/db mouse assessed as change in body weight at 50 mg/kg/day, po for 6 weeks. Also on record: route oral. The format is organism-based. Particulars: in vivo, 1008 h. In short, it runs like this:
(§5)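 db/db mice (half male, half female) were dosed by oral gavage daily for 6 weeks in 0.5% microcrystalline cellulose/1.6% lactose vehicle. Body weight and food intake were recorded daily. Mice were killed after the final dose, and liver and fat depots were weighed and expressed relative to body weight.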

Data set [20] has as its system Mus musculus. Briefly: Toxicity in C57BLKS/J-db/db mouse assessed as change in food intake at 50 mg/kg/day, po for 6 weeks. Particulars: in vivo, 1008 h. The format is organism-based. Details: route oral. In short, it runs like this: as §5
Data set [21] relates to Mus musculus. Briefly: Toxicity in C57BLKS/J-db/db mouse assessed as increase in subcutaneous fat at 50 mg/kg/day, po for 6 weeks. The format is organism-based. Also on record: route oral. Particulars: in vivo, 1008 h. In short, it runs like this: as §5
Data set [22] has as its system Mus musculus. Description: Antiobese activity in C57BLKS/J-db/db mouse assessed as decrease in plasma triglyceride level at 50 mg/kg/day, po […]. The format is functional. In short, it runs like this: as §2
Data set [23] relates to Mus musculus. Description: Toxicity in C57BLKS/J-db/db mouse assessed as reduction in liver weight at 50 mg/kg/day, po for 6 weeks. The format is organism-based. Details: route oral; scale not given: the % may be the effect or the level left. Particulars: in vivo, 1008 h. The essentials: as §5
Data set [24] deals with Mus musculus. Description: Antidiabetic activity in C57BLKS/J-db/db mouse assessed as decrease in fed blood glucose level at 50 mg/kg/day, po for 3 weeks. Also on record: scale not given: the % may be the effect or the level left. The format is functional.

Activity calls are given as the source filed them. No cut-off for these calls is given here.

As to `CN(C)C(=N)NC(=N)N` [METFORMIN], the outcome in the data set on Mus musculus [1], in the data set with Mus musculus [3] and in the data set on Mus musculus [7] was Active. Moreover, the Activity is given as 43% with Mus musculus [2], 23% in the data set on Mus musculus [4], 14% with Mus musculus [5] and 33% in the data set with Mus musculus [6].

In the case of `CCC1(CC)c2c(ccc(OC)c2OC)CC2=[N+]1CCc1cc3c(cc12)OCO3.[Cl-]` [8,8-Diethyldihydroberberine], the values for the Activity result in the data set filed under Rattus norvegicus [8], in the data set with L6 [9] and in the data set listed under Rattus norvegicus [10] were “Dose-dependent effect”, “Toxic” and “Dose-dependent effect”, respectively.

`CCCC1(CCC)c2c(ccc(OC)c2OC)CC2=[N+]1CCc1cc3c(cc12)OCO3.[Cl-]` [8,8-Dipropyldihydroberberine]: the Activity entry with L6 [11] is “Non-toxic”; in the data set on L6 [12], 62%.

For the compound `COc1ccc2c(c1OC)CN1CCc3cc4c(cc3C1=C2)OCO4` [DIHYDROBERBERINE], the decrease in content after 6 h at 6 h in data set [13] came to 17%. For the same compound, the bioavailability in [14] worked out at 2.65%. In addition, the Activity with Mus musculus [15] is reported as 17%; in the data set on Mus musculus [18] it was 18%; in the data set with Mus musculus [19], “Non-toxic”; with Mus musculus [5], 12%; in the data set with Mus musculus [20], “Non-toxic”; in the data set with Mus musculus [21], 14%. Also, the Activity in the data set on Mus musculus [23] is listed as 11%; in the data set on Mus musculus [24], 25%. Further, the result in the data set on Mus musculus [16] and in the data set on Mus musculus [22] was inactive. Moreover, the solubility in [17] was less than 1000 µg/mL.

As a reminder, the bioavailability is dose-corrected exposure relative to a reference, in per cent. By solubility is commonly meant the dissolved amount per volume that the medium holds.
